{"source": "ChEMBL document CHEMBL5032510", "about": "“Identification of Novel Fused Heteroaromatics-Based MALT1 Inhibitors by High-Throughput Screening to Treat B Cell Lymphoma” (J Med Chem, 2021)", "key": {"[1]": {"molecular_target": "T1, Mucosa-associated lymphoid tissue lymphoma translocation protein 1 (Homo sapiens, UniProt Q9UDY8)", "T1 sequence (Q9UDY8 whole entry)": "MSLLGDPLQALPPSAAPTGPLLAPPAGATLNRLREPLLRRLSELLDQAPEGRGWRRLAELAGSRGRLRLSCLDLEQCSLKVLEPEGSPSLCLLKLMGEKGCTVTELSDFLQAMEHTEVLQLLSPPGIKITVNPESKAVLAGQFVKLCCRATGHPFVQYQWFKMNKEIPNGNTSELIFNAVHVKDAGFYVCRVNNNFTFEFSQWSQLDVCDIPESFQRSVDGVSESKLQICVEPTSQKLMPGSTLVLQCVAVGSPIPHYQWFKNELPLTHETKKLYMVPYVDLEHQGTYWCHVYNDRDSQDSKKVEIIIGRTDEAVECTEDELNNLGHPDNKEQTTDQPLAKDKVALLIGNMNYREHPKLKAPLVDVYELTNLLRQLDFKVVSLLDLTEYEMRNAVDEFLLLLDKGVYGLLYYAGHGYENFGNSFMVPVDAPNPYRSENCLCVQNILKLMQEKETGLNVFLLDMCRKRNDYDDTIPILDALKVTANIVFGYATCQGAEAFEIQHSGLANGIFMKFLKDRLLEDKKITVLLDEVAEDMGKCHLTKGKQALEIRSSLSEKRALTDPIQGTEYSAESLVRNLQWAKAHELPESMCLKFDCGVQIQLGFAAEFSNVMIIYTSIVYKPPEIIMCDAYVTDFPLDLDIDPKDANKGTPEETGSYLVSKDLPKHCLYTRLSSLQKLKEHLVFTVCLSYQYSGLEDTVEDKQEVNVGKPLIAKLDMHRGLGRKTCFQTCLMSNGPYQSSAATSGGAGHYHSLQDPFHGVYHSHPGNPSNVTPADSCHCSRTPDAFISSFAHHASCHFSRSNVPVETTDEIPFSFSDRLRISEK", "assay": "Inhibition of MALT1 (340 to 789 residues) (unknown origin) using Ac-LRSR-AMC as substrate by fluorescence based analysis", "outline": "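N-terminal His-tagged LZ-MALT1 expressed in E. coli, purified by Ni-NTA then gel filtration. Fluorescence read at 360/465 nm. IC₅₀ came from concentration–response curves; mean of three independent experiments.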"}, "[2]": {"test_system": "OCI-Ly1", "assay": "Antiproliferative activity against human OCI-Ly1 cells assessed as inhibition of cell growth incubated for 72 hrs by Celltiter-Glo luminescent assay", "assay_type": "functional", "outline": "(§1)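 Exponentially growing cells were seeded at 1 × 10⁴ per 100 μL. HBL-1 and TMD8 were kept in RPMI with 10% FBS, 2 mM glutamine and 10 mM HEPES; OCI-LY1 in Iscove's medium with 20% FBS; all at 37 °C and 5% CO2. Cells were exposed to DMSO or 2-fold serial dilutions from 100 μM for 72 h, in triplicate on one plate. CellTiter-Glo luminescence was read after 1 h. Growth inhibition was calculated against control, accounting for initial cell number, and GI50 was fitted.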"}, "[3]": {"test_system": "TMD8", "assay": "Antiproliferative activity against human TMD8 cells assessed as inhibition of cell growth incubated for 72 hrs by Celltiter-Glo luminescent assay", "assay_type": "functional", "outline": "as §1"}, "[4]": {"molecular_target": "T1, Mucosa-associated lymphoid tissue lymphoma translocation protein 1", "assay": "Inhibition of N-terminal his-tagged GCN4 leucine zipper fused human MALT1 […] expressed in Escherichia coli using Ac-LVSR-AMC as substrate by HTS assay"}, "[5]": {"assay": "Antiproliferative activity against human HBL1 cells assessed as inhibition of cell growth incubated for 72 hrs by Celltiter-Glo luminescent assay", "assay_type": "functional", "outline": "as §1"}, "[6]": {"molecular_target": "T1, Mucosa-associated lymphoid tissue lymphoma translocation protein 1", "assay": "Inhibition of MALT1 (329-824 residues) (unknown origin) using PT14 as substrate incubated for 60 mins by fluorescence based assay"}, "[7]": {"molecular_target": "T1, Mucosa-associated lymphoid tissue lymphoma translocation protein 1", "assay": "Inhibition of full length recombinant wild type MALT1 (unknown origin) using Ac-LVSR-AMC as substrate by HTS assay"}}, "note": "Activity calls are given as the source filed them. The calls are words filed in the database; no cut-off is given here."}
{"smiles": "CC(C)[C@H](NC(=O)c1ccc(Br)cc1)C(=O)N1CCC[C@H]1C(=O)N[C@@H](CCCNC(=N)N)C(=O)CF", "values": [{"measurement": "IC50", "setting": "[1]", "value": 0.01, "unit": "µM"}]}
{"smiles": "O=C(O)c1cccc(NC(=O)c2sc(=S)n3c2[nH]c(=O)c2cc(Br)ccc23)c1", "values": [{"measurement": "GI50", "setting": "[2]", "value": 23.7, "unit": "µM"}, {"measurement": "GI50", "setting": "[3]", "value": 23.7, "unit": "µM"}, {"measurement": "IC50", "setting": "[4]", "value": 14.9, "unit": "µM"}, {"measurement": "GI50", "setting": "[5]", "value": 12.4, "unit": "µM"}]}
{"smiles": "CO[C@@H](C)c1c(NC(=O)Nc2cnc(C(=O)N3CCCC3)c(Cl)c2)cnc2cc(Cl)nn12", "values": [{"measurement": "IC50", "setting": "[6]", "value": 0.005, "unit": "µM"}]}
{"smiles": "COC(=O)c1ccc2c(=O)[nH]c3c(C(=O)Nc4ccc(-c5ccccc5)cc4)sc(=S)n3c2c1", "values": [{"measurement": "GI50", "setting": "[2]", "value": 34, "unit": "µM"}, {"measurement": "GI50", "setting": "[3]", "value": 23, "unit": "µM"}, {"measurement": "IC50", "setting": "[4]", "value": 6.4, "unit": "µM"}, {"measurement": "GI50", "setting": "[5]", "value": 16, "unit": "µM"}]}
{"smiles": "O=C(Nc1cc(Cl)cc(Cl)c1)c1sc(=S)n2c1[nH]c(=O)c1ccccc12", "values": [{"measurement": "GI50", "setting": "[2]", "value": 10, "unit": "µM"}, {"measurement": "GI50", "setting": "[3]", "value": 3.7, "unit": "µM"}, {"measurement": "IC50", "setting": "[4]", "value": 2.2, "unit": "µM"}, {"measurement": "GI50", "setting": "[5]", "value": 8, "unit": "µM"}]}
{"smiles": "COCCOc1nc(-c2ccc(Cl)c(Cl)c2)n(-c2ccc(NC(=O)CCl)cc2)n1", "values": [{"measurement": "IC50", "setting": "[7]", "value": 5.84, "unit": "µM"}]}
{"smiles": "Cc1ccc(NC(=O)c2sc(=S)n3c2[nH]c(=O)c2cc(C)ccc23)c(C)c1", "values": [{"measurement": "Activity", "setting": "[2]", "value": "inactive"}, {"measurement": "GI50", "setting": "[3]", "value": 15.6, "unit": "µM"}, {"measurement": "IC50", "setting": "[4]", "value": 7.16, "unit": "µM"}, {"measurement": "GI50", "setting": "[5]", "value": 20.4, "unit": "µM"}]}
{"smiles": "COc1ccc(OC)c(NC(=O)c2sc(=S)n(-c3cccc(Br)c3)c2NC(=O)CCl)c1", "values": [{"measurement": "GI50", "setting": "[2]", "value": 12.7, "unit": "µM"}, {"measurement": "GI50", "setting": "[3]", "value": 1.2, "unit": "µM"}, {"measurement": "IC50", "setting": "[4]", "value": 4.6, "unit": "µM"}, {"measurement": "GI50", "setting": "[5]", "value": 1.8, "unit": "µM"}]}
{"smiles": "COc1ccc(OC)c(NC(=O)c2sc(=S)n(-c3cccc(C(F)(F)F)c3)c2NC(=O)CCl)c1", "values": [{"measurement": "GI50", "setting": "[2]", "value": 13.3, "unit": "µM"}, {"measurement": "GI50", "setting": "[3]", "value": 1.3, "unit": "µM"}, {"measurement": "IC50", "setting": "[4]", "value": 3.2, "unit": "µM"}, {"measurement": "GI50", "setting": "[5]", "value": 2.2, "unit": "µM"}]}
{"smiles": "COC(=O)c1ccc2c(=O)[nH]c3c(C(=O)Nc4ccc(F)cc4F)sc(=S)n3c2c1", "values": [{"measurement": "GI50", "setting": "[2]", "value": 21.6, "unit": "µM"}, {"measurement": "GI50", "setting": "[3]", "value": 28.2, "unit": "µM"}, {"measurement": "IC50", "setting": "[4]", "value": 12.2, "unit": "µM"}, {"measurement": "GI50", "setting": "[5]", "value": 14.2, "unit": "µM"}]}
{"smiles": "COC(=O)c1ccc2c(=O)[nH]c3c(C(=O)Nc4cc(OC)ccc4OC)sc(=S)n3c2c1", "values": [{"measurement": "GI50", "setting": "[2]", "value": 13.4, "unit": "µM"}, {"measurement": "GI50", "setting": "[3]", "value": 7, "unit": "µM"}, {"measurement": "IC50", "setting": "[4]", "value": 5.3, "unit": "µM"}, {"measurement": "GI50", "setting": "[5]", "value": 6.7, "unit": "µM"}]}
{"smiles": "COc1cccc(CNC(=O)c2sc(=S)n3c2[nH]c(=O)c2cc(Br)ccc23)c1", "values": [{"measurement": "GI50", "setting": "[2]", "value": 16.1, "unit": "µM"}, {"measurement": "GI50", "setting": "[3]", "value": 16.1, "unit": "µM"}, {"measurement": "IC50", "setting": "[4]", "value": 12.8, "unit": "µM"}, {"measurement": "GI50", "setting": "[5]", "value": 16.1, "unit": "µM"}]}
{"smiles": "COc1ccc(OC)c(NC(=O)c2sc(=S)n3c2[nH]c(=O)c2ccc(Cl)cc23)c1", "values": [{"measurement": "GI50", "setting": "[2]", "value": 20.7, "unit": "µM"}, {"measurement": "GI50", "setting": "[3]", "value": 8.4, "unit": "µM"}, {"measurement": "IC50", "setting": "[4]", "value": 5.2, "unit": "µM"}, {"measurement": "GI50", "setting": "[5]", "value": 8.2, "unit": "µM"}]}
{"smiles": "O=C(NCc1ccco1)c1sc(=S)n2c1[nH]c(=O)c1cc(Br)ccc12", "values": [{"measurement": "GI50", "setting": "[2]", "value": 36.8, "unit": "µM"}, {"measurement": "GI50", "setting": "[3]", "value": 16.2, "unit": "µM"}, {"measurement": "IC50", "setting": "[4]", "value": 5.2, "unit": "µM"}, {"measurement": "GI50", "setting": "[5]", "value": 13.2, "unit": "µM"}]}
